In ChEMBL document CHEMBL1938313, “Influence of the skeleton on the cytotoxicity of flavonoids” (Bioorg Med Chem, 2012):

Columns and labels:
KB [1] = assay: Cytotoxicity against human KB cells assessed as growth inhibition at 10 '-6 M after 72 hrs by MTS assay; type: functional; conditions: read-out: GI
In short: (§1)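 Cells seeded at 600 per well, dosed 24 h later from DMSO stocks over 0.5 nM–10 µM (DMSO 1% final in controls). KB was grown in D-MEM with 10% fetal calf serum; HL60 in complete RPMI. After 72 h, MTS was added for 3 h at 37 °C and A490 read. Inhibition % = (1 − OD treated/OD control) × 100, in triplicate; IC50 runs were in duplicate.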

HL-60 [2] = assay: Induction of apoptosis in human HL60 cells assessed as viable cells at 100 nM after 24 hrs using annexin-V-PE/7-AAD staining by flow cytometry analysis (reference value: 90.8 %); type: functional; conditions: HL-60, 24 h, read-out: Activity
HL-60 [3] = assay: Induction of apoptosis in human HL60 cells assessed as early apoptotic cells at 100 nM after 24 hrs using annexin-V-PE/7-AAD staining by flow cytometry analysis (reference value: 7.5 %); type: functional
HL-60 [4] = assay: Induction of apoptosis in human HL60 cells assessed as late apoptotic cells at 100 nM after 24 hrs using annexin-V-PE/7-AAD staining by flow cytometry analysis (reference value: 0.8 %); type: functional
HL-60 [5] = assay: Induction of apoptosis in human HL60 cells assessed as viable cells at 100 nM after 48 hrs using annexin-V-PE/7-AAD staining by flow cytometry analysis (reference value: 83.9 %); type: functional; conditions: HL-60, 48 h, read-out: Activity
HL-60 [6] = assay: Induction of apoptosis in human HL60 cells assessed as early apoptotic cells at 100 nM after 48 hrs using annexin-V-PE/7-AAD staining by flow cytometry analysis (reference value: 14.7 %); type: functional
HL-60 [7] = assay: Induction of apoptosis in human HL60 cells assessed as late apoptotic cells at 100 nM after 48 hrs using annexin-V-PE/7-AAD staining by flow cytometry analysis (reference value: 0.6 %); type: functional
HL-60 [8] = assay: Cell cycle arrest in human HL60 cells assessed as accumulation at Sub G1 phase at 20 nM after 24 hrs by propidium iodide based flow cytometry analysis (reference value: 2.3 %); type: functional
HL-60 [9] = assay: Cell cycle arrest in human HL60 cells assessed as accumulation at G0/G1 phase at 20 nM after 24 hrs by propidium iodide based flow cytometry analysis (reference value: 50.6 %); type: functional
HL-60 [10] = assay: Cell cycle arrest in human HL60 cells assessed as accumulation at S phase at 20 nM after 24 hrs by propidium iodide based flow cytometry analysis (reference value: 22.3 %); type: functional
HL-60 [11] = assay: Cell cycle arrest in human HL60 cells assessed as accumulation at G2/M phase at 20 nM after 24 hrs by propidium iodide based flow cytometry analysis (reference value: 24.8 %); type: functional
HL-60 [12] = assay: Cell cycle arrest in human HL60 cells assessed as accumulation at Sub G1 phase at 20 nM after 48 hrs by propidium iodide based flow cytometry analysis (reference value: 4 %); type: functional
HL-60 [13] = assay: Cell cycle arrest in human HL60 cells assessed as accumulation at G0/G1 phase at 20 nM after 48 hrs by propidium iodide based flow cytometry analysis (reference value: 51.2 %); type: functional
HL-60 [14] = assay: Cell cycle arrest in human HL60 cells assessed as accumulation at S phase at 20 nM after 48 hrs by propidium iodide based flow cytometry analysis (reference value: 20.9 %); type: functional
HL-60 [15] = assay: Cell cycle arrest in human HL60 cells assessed as accumulation at G2/M phase at 20 nM after 48 hrs by propidium iodide based flow cytometry analysis (reference value: 23.9 %); type: functional
Ovis aries [16] = organism: Ovis aries; assay: Inhibition of sheep brain tubulin polymerization at 2 x 10 '-5 M after 10 mins by turbidimetry
In short: (§2)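 Microtubule protein was purified from sheep brain by two assembly/disassembly cycles (37 °C/0 °C) in 100 mM MES pH 6.6, 1 mM EGTA, 0.5 mM MgCl2. Compound in DMSO (1 µL) was added to 150 µL microtubule solution, incubated 10 min at 37 °C then 5 min at 0 °C, and turbidity read at 350 nm. Single tests were at ~2 × 10^-5 M; IC50 was also expressed relative to deoxypodophyllotoxin IC50.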

KB [17] = assay: Cytotoxicity against human KB cells after 72 hrs by MTS assay; type: functional, cell-based; in short: as §1
HL-60 [18] = assay: Cytotoxicity against human HL60 cells after 72 hrs by MTS assay; type: functional, cell-based; conditions: HL-60, 72 h; in short: as §1
HL-60 [19] = assay: Cell cycle arrest in human HL60 cells assessed as accumulation at Sub G1 phase at 100 nM after 24 hrs by propidium iodide based flow cytometry analysis (reference value: 2.3 %); type: functional
HL-60 [20] = assay: Cell cycle arrest in human HL60 cells assessed as accumulation at G0/G1 phase at 100 nM after 24 hrs by propidium iodide based flow cytometry analysis (reference value: 50.6 %); type: functional
HL-60 [21] = assay: Cell cycle arrest in human HL60 cells assessed as accumulation at S phase at 100 nM after 24 hrs by propidium iodide based flow cytometry analysis (reference value: 22.3 %); type: functional
HL-60 [22] = assay: Cell cycle arrest in human HL60 cells assessed as accumulation at G2/M phase at 100 nM after 24 hrs by propidium iodide based flow cytometry analysis (reference value: 24.8 %); type: functional
HL-60 [23] = assay: Cell cycle arrest in human HL60 cells assessed as accumulation at Sub G1 phase at 100 nM after 48 hrs by propidium iodide based flow cytometry analysis (reference value: 4 %); type: functional
HL-60 [24] = assay: Cell cycle arrest in human HL60 cells assessed as accumulation at G0/G1 phase at 100 nM after 48 hrs by propidium iodide based flow cytometry analysis (reference value: 51.2 %); type: functional
HL-60 [25] = assay: Cell cycle arrest in human HL60 cells assessed as accumulation at S phase at 100 nM after 48 hrs by propidium iodide based flow cytometry analysis (reference value: 20.9 %); type: functional
HL-60 [26] = assay: Cell cycle arrest in human HL60 cells assessed as accumulation at G2/M phase at 100 nM after 48 hrs by propidium iodide based flow cytometry analysis (reference value: 23.9 %); type: functional
[27] = Inhibition of sheep brain tubulin polymerization after 10 mins by turbidimetry analysis; design: species or system Ovis aries; in short: as §2
Ovis aries [28] = organism: Ovis aries; assay: Ratio of compound IC50 to DPPT IC50 for sheep brain tubulin; in short: as §2
HL-60 [29] = assay: Cytotoxicity against human HL60 cells assessed as growth inhibition after 72 hrs by MTS assay; conditions: HL-60, 72 h

## COc1ccc(-c2coc3c(OC)c(OC)c(OC)c(O)c3c2=O)cc1[N+](=O)[O-]
KB [1]
  inhibition of growth at 1 µM: 18%

## COc1ccc(/C=C/C(=O)c2c(O)c(OC)c(OC)c(OC)c2OC)cc1N
KB [1]
  inhibition of growth at 1 µM: 11%

## COc1cc(OC)c(/C=C2\Oc3c(OC)c(OC)c(OC)c(O)c3C2=O)cc1N
KB [1]
  inhibition of growth at 1 µM: 0%

## COc1cccc2c1C(=O)c1c(O)c3c(c(O)c1C2=O)C[C@@](O)(C(=O)CO)C[C@@H]3O[C@H]1C[C@H](N)[C@H](O)[C@H](C)O1 [DOXORUBICIN]
HL-60 [2]
  viability at 0.1 µM: 81%
HL-60 [3]
  Activity: 17.8%
HL-60 [4]
  Activity: 0.9%
HL-60 [5]
  viability at 0.1 µM: 29.8%
HL-60 [6]
  Activity: 68%
HL-60 [7]
  Activity: 1.9%

## COc1ccc(-c2oc3c(OC)c(OC)c(OC)cc3c(=O)c2OC)cc1N
KB [1]
  inhibition of growth at 1 µM: 84%

## COc1cc([C@@H]2c3cc4c(cc3C[C@H]3COC(=O)[C@@H]32)OCO4)cc(OC)c1OC [DESOXYPODOPHYLLOTOXIN]
HL-60 [8]
  Activity: 7.7%
HL-60 [9]
  Activity: 25.2%
HL-60 [10]
  Activity: 9.5%
HL-60 [11]
  Activity: 57.6%
HL-60 [12]
  Activity: 34.1%
HL-60 [13]
  Activity: 23.5%
HL-60 [14]
  Activity: 37.7%
HL-60 [15]
  Activity: 29.8%

## COc1ccc(-c2coc3c(OC)c(OC)c(OC)c(O)c3c2=O)cc1N
KB [1]
  inhibition of growth at 1 µM: 0%

## COc1ccc(-c2cc(=O)c3c(OC)c(OC)c(OC)c(OC)c3o2)cc1N
KB [1]
  inhibition of growth at 1 µM: 6%

## COc1ccc(C2COc3c(OC)c(OC)c(OC)c(O)c3C2=O)cc1N (configuration not stated)
KB [1]
  inhibition of growth at 1 µM: 4%

## COc1ccc(-c2cc(=O)c3c(O)c(OC)c(OC)c(OC)c3o2)cc1N
KB [1]
  inhibition of growth at 1 µM: 96%

## COc1ccc(-c2oc3c(OC)c(OC)c(OC)c(OC)c3c(=O)c2OC)cc1N
KB [1]
  inhibition of growth at 1 µM: 17%

## COc1ccc(/C=C2\Oc3c(cc(OC)c(OC)c3OC)C2=O)cc1[N+](=O)[O-]
KB [1]
  inhibition of growth at 1 µM: 0%
Ovis aries [16]
  inhibition: 12%

## COc1ccc(/C=C2\Oc3c(cc(OC)c(OC)c3OC)C2=O)cc1N
KB [1]
  inhibition of growth at 1 µM: 98%
KB [17]
  IC50: 400 nM
HL-60 [18]
  IC50: 180 nM
Ovis aries [16]
  inhibition: 33%
HL-60 [2]
  viability at 0.1 µM: 85.4%
HL-60 [3]
  Activity: 12.1%
HL-60 [4]
  Activity: 1.5%
HL-60 [5]
  viability at 0.1 µM: 81.7%
HL-60 [6]
  Activity: 16.4%
HL-60 [7]
  Activity: 1.1%
HL-60 [19]
  Activity: 13.9%
HL-60 [20]
  Activity: 39%
HL-60 [21]
  Activity: 18.7%
HL-60 [22]
  Activity: 28.4%
HL-60 [23]
  Activity: 14%
HL-60 [24]
  Activity: 42.6%
HL-60 [25]
  Activity: 22.5%
HL-60 [26]
  Activity: 20.8%

## COc1cc(OC)c(/C=C2\Oc3c(cc(OC)c(OC)c3OC)C2=O)cc1N
KB [1]
  inhibition of growth at 1 µM: 0%
Ovis aries [16]
  inhibition: 12%

## COc1ccc(/C=C2\Oc3c(OC)c(OC)c(OC)c(O)c3C2=O)cc1[N+](=O)[O-]
KB [1]
  inhibition of growth at 1 µM: 0%

## COc1ccc(/C=C2\Oc3c(cc(OC)c(OC)c3OC)C2=O)cc1O
KB [1]
  inhibition of growth at 1 µM: 100%
KB [17]
  IC50: 110 nM
HL-60 [18]
  IC50: 120 nM
Ovis aries [16]
  inhibition: 21%
HL-60 [2]
  viability at 0.1 µM: 81.1%
HL-60 [3]
  Activity: 16.8%
HL-60 [4]
  Activity: 1.1%
HL-60 [5]
  viability at 0.1 µM: 73.3%
HL-60 [6]
  Activity: 24.9%
HL-60 [7]
  Activity: 1.1%
HL-60 [19]
  Activity: 14.4%
HL-60 [20]
  Activity: 40.3%
HL-60 [21]
  Activity: 20.6%
HL-60 [22]
  Activity: 24.7%
HL-60 [23]
  Activity: 21.1%
HL-60 [24]
  Activity: 35.1%
HL-60 [25]
  Activity: 25.6%
HL-60 [26]
  Activity: 18.2%

## COc1ccc(/C=C2\Oc3c(OC)c(O)c(OC)c(OC)c3C2=O)cc1N
KB [1]
  inhibition of growth at 1 µM: 0%

## COc1ccc(/C=C2\Oc3c(OC)c(OC)c(OC)c(O)c3C2=O)cc1N
KB [1]
  inhibition of growth at 1 µM: 0%

## COc1ccc(-c2oc3c(OC)c(OC)c(OC)c(O)c3c(=O)c2OC)cc1N
KB [1]
  inhibition of growth at 1 µM: 99%
HL-60 [18]
  IC50: 55 nM
[27]
  IC50: 9000 nM
Ovis aries [28]
  Ratio IC50: 4
HL-60 [2]
  viability at 0.1 µM: 74.2%
HL-60 [3]
  Activity: 22.8%
HL-60 [4]
  Activity: 2.1%
HL-60 [5]
  viability at 0.1 µM: 56.3%
HL-60 [6]
  Activity: 41%
HL-60 [7]
  Activity: 1.9%
HL-60 [19]
  Activity: 8.9%
HL-60 [20]
  Activity: 40.3%
HL-60 [21]
  Activity: 17.5%
HL-60 [22]
  Activity: 33.3%
HL-60 [23]
  Activity: 19.1%
HL-60 [24]
  Activity: 33.1%
HL-60 [25]
  Activity: 26.5%
HL-60 [26]
  Activity: 21.3%

## COc1ccc(/C=C2\Oc3c(cc(OC)c(OC)c3OC)C2=O)c(O)c1O
[27]
  IC50: 8600 nM
Ovis aries [28]
  Ratio IC50: 4
HL-60 [2]
  viability at 0.1 µM: 84.1%
HL-60 [3]
  Activity: 12.9%
HL-60 [4]
  Activity: 1.9%
HL-60 [5]
  viability at 0.1 µM: 77.1%
HL-60 [6]
  Activity: 21.1%
HL-60 [7]
  Activity: 0.8%
HL-60 [19]
  Activity: 14%
HL-60 [20]
  Activity: 9.8%
HL-60 [21]
  Activity: 23.7%
HL-60 [22]
  Activity: 52.5%
HL-60 [23]
  Activity: 23.2%
HL-60 [24]
  Activity: 31.4%
HL-60 [25]
  Activity: 28.2%
HL-60 [26]
  Activity: 17.2%
HL-60 [29]
  IC50: 100000 nM

## COc1ccc(/C=C2\Oc3c(OC)c(OC)c(OC)c(OC)c3C2=O)cc1N
KB [1]
  inhibition of growth at 1 µM: 0%
